# Test results reported in PubChem BioAssay.
# Activity calls are given as the source filed them.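 Rule for the calls, unless noted: active = viability at or under a set limit in both replicates, limit being median viability minus 3 SD (cut at about 48% in these data, passing the limit was not always enough); inconclusive = at or under the limit in just one replicate; inactive = at or above the limit in both replicates.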
# Key:
# [1] = Her2 expression decrease, cell viability multiplex – SKBR3 breast tumor cells, AlphaScreen, ATP viability, primary screen (AID 461;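 active = Her2 level under about 52% in both replicate screens, with viability over 70% of control, limit read from the data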;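 for Her2 level: lower value means less Her2 protein in the cells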;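 for viability: percent of carrier control wells set as 100% viability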); settings: SKBR3 Her2 protein level, 18-24 h, measured here: SKBR3 viability, ATP luminescence, at 10 µM
# [2] = target: Receptor tyrosine-protein kinase erbB-2 (Homo sapiens) (UniProt P04626); assay: as above; settings: 18-24 h, at 10 µM, stronger effect = lower value
# [3] = reduced viability of SK-BR-3 breast cancer cells – cell-based, 24 h, human, pilot screen (AID 572;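 active = viability at or below 10% of carrier control in both of two separate runs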;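 note: compound exposure lasted between 18 and 24 h rather than exactly 24 h; 100% = carrier-treated control wells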); settings: SK-BR-3 viability, CellTiter-Glo luminescence, at 10 µM, stronger effect = lower value
# [4] = HUVEC growth inhibition – cell-based, human, primary screen (AID 575;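 active = viability at or below 30% in both replicate assays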;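 note: 100% = median of untreated cell wells with 0.1% DMSO on each plate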); settings: HUVEC proliferation, CellTiter-Glo luminescence, 72 h; at 10 µM; stronger effect = lower value
# Method in brief: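 Test system: primary human umbilical vein endothelial cells. Quantity: 1250 cells/well. Compound: single 10 µM dose, 0.1% DMSO, from 5x medium stock. Timing: 72 h treatment at 37 °C. Detection: ATP-based CellTiter-Glo luminescent read. Benchmarks: vehicle and MePR control wells. Format: 384-well plates coated with collagen.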
# [5] = H69AR cell proliferation blockers – human, duplicate replicates, primary screen (AID 580); settings: H69AR lung tumor cells viability, ATP luminescence, 72 h; at 10 µM; stronger effect = lower value;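 note: 100% = mean luminescence of untreated wells and 0% = no signal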
# [6] = MRP1 drug-resistance reversers in H69AR cells – cell-based, doxorubicin co-treatment, pilot screen (AID 601;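 active = viability loss from added drug above about 55%, and viability with drug at most 40%, in both replicates, limit read from the data, passing the limit was not always enough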); settings: CellTiter-Glo, 72 h, at 10 µM; for differential viability (reversal): stronger effect = higher value
# [7] = yeast transport mutant growth inhibition pilot in 384-well plates, post-Golgi transport modulator project (AID 636; in the data active = inhibition above about 31%); settings: absorbance 615 nm, about 18 h, stronger effect = higher value
# [8] = growth suppression of yeast trafficking mutant, preliminary HTS, modulators of trafficking downstream of Golgi apparatus project, 1536-format plate, OD 615 nm (AID 637; in the data active = inhibition above about 30%); settings: yeast transport mutant growth, absorbance 615 nm, 18 h; stronger effect = higher value
# [9] = H69AR cells + 2 uM doxorubicin, measured here: viability with 2 uM doxorubicin, stronger effect = lower value
# [10] = H69AR cells, compound alone cytotoxicity
# Receptor tyrosine-protein kinase erbB-2 (Homo sapiens), sequence (P04626 whole entry, looked up): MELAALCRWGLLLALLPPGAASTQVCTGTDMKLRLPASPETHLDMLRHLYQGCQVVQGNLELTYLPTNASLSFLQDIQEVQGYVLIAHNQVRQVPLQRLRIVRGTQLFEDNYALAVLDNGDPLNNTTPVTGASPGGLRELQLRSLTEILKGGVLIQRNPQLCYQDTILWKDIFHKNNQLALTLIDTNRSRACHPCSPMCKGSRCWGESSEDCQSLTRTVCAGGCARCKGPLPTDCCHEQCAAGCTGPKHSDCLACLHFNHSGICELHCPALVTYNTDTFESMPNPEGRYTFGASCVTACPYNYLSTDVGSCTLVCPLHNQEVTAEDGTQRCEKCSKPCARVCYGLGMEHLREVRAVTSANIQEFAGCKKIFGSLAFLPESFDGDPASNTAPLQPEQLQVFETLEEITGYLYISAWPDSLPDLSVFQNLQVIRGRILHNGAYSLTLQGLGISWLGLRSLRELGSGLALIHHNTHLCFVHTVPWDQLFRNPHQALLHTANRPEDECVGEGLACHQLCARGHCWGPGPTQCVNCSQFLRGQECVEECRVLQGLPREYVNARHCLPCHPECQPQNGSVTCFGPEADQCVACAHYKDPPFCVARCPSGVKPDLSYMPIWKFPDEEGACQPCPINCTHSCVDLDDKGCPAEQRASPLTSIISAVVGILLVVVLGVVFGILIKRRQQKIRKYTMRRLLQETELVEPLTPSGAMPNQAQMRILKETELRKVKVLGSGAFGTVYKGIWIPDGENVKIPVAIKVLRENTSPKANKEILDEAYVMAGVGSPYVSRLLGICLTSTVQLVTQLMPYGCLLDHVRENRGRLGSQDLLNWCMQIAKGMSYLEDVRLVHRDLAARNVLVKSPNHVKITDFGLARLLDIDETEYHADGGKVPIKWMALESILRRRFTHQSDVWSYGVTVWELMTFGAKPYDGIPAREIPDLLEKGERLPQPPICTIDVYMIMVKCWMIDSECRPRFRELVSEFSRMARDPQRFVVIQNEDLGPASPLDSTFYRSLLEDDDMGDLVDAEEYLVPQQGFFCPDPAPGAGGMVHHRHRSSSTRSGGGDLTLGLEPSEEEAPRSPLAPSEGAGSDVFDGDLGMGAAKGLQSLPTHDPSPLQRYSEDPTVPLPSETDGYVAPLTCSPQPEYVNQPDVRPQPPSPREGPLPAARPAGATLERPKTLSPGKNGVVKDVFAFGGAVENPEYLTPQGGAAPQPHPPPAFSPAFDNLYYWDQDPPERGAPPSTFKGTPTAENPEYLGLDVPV
SMILES,viability [1],Her2 level [2],viability [3],viability [4],viability [5],differential viability (reversal) ([6]; H69AR cells + 2 uM doxorubicin),"viability [6, 9]","viability [6, 10]",inhibition [7],inhibition [8]
COC(=O)c1ccc(CSc2nc3c(cnn3-c3ccc(C)c(C)c3)c(=O)[nH]2)o1,90%,91.5% (inactive),90% (inactive),18.9% (active),88.4% (inactive),10.6% (inactive),77.8%,88.4%,-3.6% (inactive),-1.64% (inactive)
CCN(CC)S(=O)(=O)c1ccc2c(c1)c(=O)c(C(=O)NCCOC)cn2C,88.5%,99.5% (inactive),88.5% (inactive),101% (inactive),83.1% (inactive),-12.5% (inactive),95.6%,83.1%,-5.95% (inactive),-5.5% (inactive)
CCOC(=O)CSc1nnc([C@H](CC(C)C)NC(=O)OC(C)(C)C)o1,109%,106% (inactive),109% (inactive),94% (inactive),94.6% (inactive),-0.88% (inactive),95.5%,94.6%,-3.6% (inactive),-3.71% (inactive)
c1ccc(-c2noc(C34CC5CC(CC(C5)C3)C4)n2)nc1,130%,106% (inactive),130% (inactive),94.8% (inactive),83.4% (inactive),17.3% (inactive),66.2%,83.4%,-4.87% (inactive),2.13% (inactive)
Cc1noc(C)c1COC(=O)c1ccccc1Oc1ccccc1,91%,106% (inactive),91% (inactive),79.1% (inactive),96.5% (inactive),26.8% (inactive),69.8%,96.5%,-3.25% (inactive),-5.56% (inactive)
CC(=O)NC1(c2nnnn2CCOC(=O)Nc2ccc(Cl)cc2)CCCCC1,112%,89% (inactive),112% (inactive),98.5% (inactive),98.5% (inactive),13% (inactive),85.4%,98.5%,-3.29% (inactive),8.69% (inactive)
CC(=O)N1CCN(C(=O)COc2ccc(Br)cc2)CC1,108%,92.5% (inactive),108% (inactive),113% (inactive),105% (inactive),20.5% (inactive),84.6%,105%,-2.03% (inactive),0.16% (inactive)
CN(C1CCS(=O)(=O)C1)S(=O)(=O)c1cccc2nsnc12 (stereo not given),104%,100% (inactive),104% (inactive),107% (inactive),107% (inactive),6.67% (inactive),100%,107%,-6.58% (inactive),-2.7% (inactive)
CC(=O)Nc1ccc(Cl)cc1C(=O)O,96.5%,97.5% (inactive),96.5% (inactive),85.8% (inactive),106% (inactive),10.4% (inactive),95.3%,106%,-5.87% (inactive),-1.29% (inactive)
CCn1c(=O)cc(OCC(=O)Nc2cc(C)ccn2)c2ccccc21,80%,77% (inactive),80% (inactive),73.9% (inactive),86.4% (inactive),-3.33% (inactive),89.7%,86.4%,-2.89% (inactive),-0.55% (inactive)
CC(C)C(NC(=O)c1ccccc1NC(=O)c1ccco1)C(=O)O (stereo not given),114%,77.5% (inactive),114% (inactive),94.8% (inactive),91.6% (inactive),2.44% (inactive),89.1%,91.6%,-8.24% (inactive),6.98% (inactive)
Cc1ccc(SCc2[nH]nc3c2C(c2ccc(C)o2)C(C#N)=C(N)O3)cc1 (stereo not given),91%,88% (inactive),91% (inactive),74.3% (inactive),76.8% (inactive),-5.55% (inactive),82.4%,76.8%,-7.03% (inactive),2.06% (inactive)
O=C(CCN1CCN(C(=O)c2ccco2)CC1)Nc1ccc(F)cc1,97.5%,95% (inactive),97.5% (inactive),99.8% (inactive),97% (inactive),6.06% (inactive),90.9%,97%,-4.93% (inactive),2.95% (inactive)
CCOC(=O)c1[nH]c2ccccc2c1NC(=O)C(CC)CC,98.5%,99.5% (inactive),98.5% (inactive),80.8% (inactive),93.3% (inactive),13.9% (inactive),79.4%,93.3%,-4.27% (inactive),5.5% (inactive)
COc1ccc(CNC(=O)c2cc3c(=O)n4ccccc4nc3n(Cc3ccco3)c2=N)cc1,114%,97.5% (inactive),114% (inactive),105% (inactive),110% (inactive),33% (inactive),76.9%,110%,-0.39% (inactive),-5.08% (inactive)
CCOCCCNC(=O)CC1Oc2ccc(C)cc2NC1=O (stereo not given),109%,100% (inactive),109% (inactive),86.8% (inactive),94.7% (inactive),-3.06% (inactive),97.7%,94.7%,-1.6% (inactive),5.08% (inactive)
CC(C(=O)Nc1ccccc1-c1ccccc1)N1CCOCC1 (stereo not given),108%,97.5% (inactive),108% (inactive),104% (inactive),96.1% (inactive),-1.07% (inactive),97.1%,96.1%,-10.6% (inactive),-4.13% (inactive)
CC(C)(C)C(=O)Cn1c[n+](N)cn1,103%,86% (inactive),103% (inactive),86.1% (inactive),96.9% (inactive),4.54% (inactive),92.4%,96.9%,-4.67% (inactive),0.49% (inactive)
Cc1cccc(N2C(=O)CC(N3CCN(C(=O)c4ccccc4)CC3)C2=O)c1 (stereo not given),114%,104% (inactive),114% (inactive),90.8% (inactive),96.3% (inactive),12.7% (inactive),83.6%,96.3%,-5.32% (inactive),2.13% (inactive)
CCC(C)(C)n1nnnc1C(c1cc2cc(OC)ccc2[nH]c1=O)N1CCc2ccccc21 (stereo not given),97%,78% (inactive),97% (inactive),67% (inactive),68% (inactive),-0.155% (inactive),68.1%,68%,-3.6% (inactive),-4.59% (inactive)
CCCCN(CCCC)C(=O)CN(C)S(=O)(=O)c1ccc2c(c1)n(C)c(=O)c(=O)n2C,99.5%,86% (inactive),99.5% (inactive),113% (inactive),96.1% (inactive),3.39% (inactive),92.7%,96.1%,-2.24% (inactive),2.38% (inactive)
COC(=O)c1c(O)ccc(Oc2ccccc2)c1C(=O)OC,104%,119% (inactive),104% (inactive),95.9% (inactive),85.3% (inactive),-1.09% (inactive),86.4%,85.3%,-4.49% (inactive),-4.67% (inactive)
CCOC(=O)c1ccc(NC2OC(=O)c3ccccc32)cc1 (stereo not given),106%,93% (inactive),106% (inactive),77.4% (inactive),91.9% (inactive),-3.92% (inactive),95.8%,91.9%,-6.89% (inactive),6.17% (inactive)
CCCCOc1cc(=O)[nH]c(=O)[nH]1,108%,99% (inactive),108% (inactive),95.2% (inactive),102% (inactive),8.32% (inactive),93.4%,102%,-2.11% (inactive),-7.33% (inactive)
O=C(COc1cccc(Oc2ccccc2)c1)Nc1ncccn1,99.5%,106% (inactive),99.5% (inactive),110% (inactive),94.3% (inactive),6.76% (inactive),87.5%,94.3%,-3.9% (inactive),-3.81% (inactive)
Cc1cccc(C)c1OCc1nnc2c3cnn(C)c3ncn12,100%,138% (inactive),100% (inactive),105% (inactive),91.9% (inactive),-2.03% (inactive),94%,91.9%,-2.11% (inactive),-4.59% (inactive)
Cc1sc2ncnc(OCC(=O)N3CCN(S(=O)(=O)c4ccccc4)CC3)c2c1C,69.5%,84.5% (inactive),69.5% (inactive),100% (inactive),92.7% (inactive),12% (inactive),80.7%,92.7%,-1.32% (inactive),0.95% (inactive)
CN(C)C(=O)c1ccc(COc2ccccc2Br)o1,110%,84% (inactive),110% (inactive),88.5% (inactive),90.7% (inactive),13% (inactive),77.8%,90.7%,-9.05% (inactive),0.48% (inactive)
